The test system of one experiment is Poliovirus 1. Kind of experiment: microbe, parasite or virus in culture. It is filed as functional. The conditions noted are these: Enterovirus C; read-out: ED50 (the source's name).
A further experiment concerns CV-1. Put plainly: Chemotherapeutic index in CV-1 cells (chemotherapeutic index=50% cytotoxic dose/50% effective dose). Format: functional, Cercopithecidae. The method in brief:
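Index = 50% cytotoxic dose / 50% plaque-inhibition dose. For cytotoxicity, 200 cells/mL in suspension were mixed with 10% FBS MEM carrying serial compound dilutions and incubated 7 days at 37 °C under 5% CO2. Colonies were stained with 1% crystal violet and counted, and the 50% cytotoxic dose was read from the dose-response curve.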

The next experiment concerns Enterovirus. Put plainly: Antiviral activity against rhinovirus 10 using plaque-inhibition assay. Format: functional. The conditions noted are these: read-out: ED50 (the source's name). Put shortly:
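Plaque reduction: confluent monolayers were infected with 100-200 PFU. Hela (Ohio) cells were used for rhinoviruses 10 and 1A and coxsackieviruses B4 and A9, CV-1 for poliovirus type 1 Mahoney, and LLC-MK2 for enterovirus 70. Cells were overlaid with 2.0% agar in MEM plus 4% FBS containing serial compound concentrations. Incubation was 37 °C for polio/coxsackie and 33 °C for rhino/enterovirus, with a neutral red (0.004%) second overlay. ED50 was taken from the dose-response curve.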

The values below come from ChEMBL document CHEMBL1123419, “Synthesis and antiviral activity of sulfonamidobenzophenone oximes and sulfonamidobenzamides” (1986).

Structures are written as SMILES. In brackets after ≈: the same amount, converted by molar mass.

As for `CCCCc1ccc(NC(=O)c2cccc(NS(=O)(=O)C(C)C)c2)cc1`, the EC50 in the experiment with Poliovirus 1 amounted to 0.42 µg/mL (≈ 1.12 µM). On the same count and under the same terms, the result for `CC(C)S(=O)(=O)Nc1cccc(C(=O)NCc2ccccc2)c1` reads above 50 µg/mL; that for `CCCOc1ccc(NC(=O)c2ccc(NS(=O)(=O)N(C)C)cc2)cc1`, 0.7 µg/mL (≈ 1.85 µM). Turning to `CN(C)S(=O)(=O)Nc1cccc(NC(=O)c2ccccc2)c1`, the EC50 with Poliovirus 1 turned out to be 20 µg/mL (≈ 62.6 µM).

For the molecule `CN(C)S(=O)(=O)Nc1cccc(/C(=N/O)c2ccc3c(c2)OCO3)c1`, the EC50 with Poliovirus 1 is 3.4 µg/mL (≈ 9.36 µM). `CN(C)S(=O)(=O)Nc1cccc(/C(=N/O)c2ccc(CO)cc2)c1`: the Chemotherapeutic index in the experiment on CV-1 is given as 55. In addition, the EC50 in the experiment on Enterovirus came out at 0.37 µg/mL (≈ 1.06 µM); in the experiment on Poliovirus 1, 0.4 µg/mL (≈ 1.14 µM). As for `CC(C)S(=O)(=O)Nc1cccc(C(=O)Nc2ccccc2)c1`, the EC50 with Poliovirus 1 was found to be 7 µg/mL (≈ 22 µM).

`CN(C)S(=O)(=O)Nc1ccc(C(=O)Nc2ccccc2)cc1`: the EC50 with Poliovirus 1 was 3 µg/mL (≈ 9.39 µM).

Take `CC(C)S(=O)(=O)Nc1cccc(/C(=N/O)c2ccc(CO)cc2)c1`: the EC50 in the experiment on Enterovirus worked out at 0.39 µg/mL (≈ 1.12 µM). Molecule `COc1cccc(/C(=N\O)c2cccc(NS(=O)(=O)N(C)C)c2)c1` came in with a Chemotherapeutic index in the experiment with CV-1 of 74. For the same molecule, the EC50 in the experiment with Enterovirus was found to be 0.41 µg/mL (≈ 1.17 µM); in the experiment on Poliovirus 1, 0.34 µg/mL (≈ 0.973 µM).

For `CC(C)S(=O)(=O)Nc1ccc(C(=O)Nc2ccc(C(F)(F)F)cc2)cc1`, the EC50 in the experiment with Poliovirus 1 was 0.25 µg/mL (≈ 0.647 µM).

For `O=C(Nc1ccccc1)c1cccc(NS(=O)(=O)N2CCCC2)c1`, the EC50 in the experiment with Poliovirus 1 was found to be 6.4 µg/mL (≈ 18.5 µM).

Take `Cc1ccc(NS(=O)(=O)C(C)C)cc1C(=O)Nc1ccc(Cl)cc1`: the EC50 with Poliovirus 1 was 12 µg/mL (≈ 32.7 µM). Same read-out and setting: the figure for `CN(C)S(=O)(=O)Nc1ccc(C(=O)Nc2cccc(Cl)c2)cc1` is 1.6 µg/mL (≈ 4.52 µM). `CN(C)S(=O)(=O)Nc1cccc(/C(=N/O)c2ccc(Cl)cc2)c1` came in with a Chemotherapeutic index in the experiment with CV-1 of 26. Also, the EC50 turned out to be 0.53 µg/mL (≈ 1.5 µM) with Enterovirus and 0.46 µg/mL (≈ 1.3 µM) in the experiment on Poliovirus 1.

For the molecule `COc1ccc(/C(=N\O)c2cccc(NS(=O)(=O)C(C)C)c2)cc1`, the Chemotherapeutic index in the experiment with CV-1 was 32. Moreover, the EC50 in the experiment on Enterovirus was 0.62 µg/mL (≈ 1.78 µM); with Poliovirus 1 it was 0.36 µg/mL (≈ 1.03 µM).

For the molecule `CC(C)S(=O)(=O)Nc1cccc(C(=O)Nc2nccs2)c1`, the EC50 with Poliovirus 1 was determined as 25 µg/mL (≈ 76.8 µM). Same read-out and setting: the result for `CC(C)S(=O)(=O)Nc1cccc(C(=O)Nc2ccc(Cl)c(Cl)c2)c1` reads above 25 µg/mL; that for `CN(C)S(=O)(=O)Nc1ccc(C(=O)Nc2ccc(C(C)(C)C)cc2)cc1`, 0.12 µg/mL (≈ 0.32 µM); that for `CN(C)S(=O)(=O)Nc1cccc(C(=O)Nc2ccc(Br)cc2)c1`, 1.7 µg/mL (≈ 4.27 µM). Same read-out and setting: the figure for `CN(C)S(=O)(=O)Nc1ccc(C(=O)Nc2cccc(Br)c2)cc1` is 5 µg/mL (≈ 12.6 µM); for `CC(C)S(=O)(=O)Nc1cccc(C(=O)Nc2cccc(CO)c2)c1` it is above 50 µg/mL. For the molecule `CN(C)S(=O)(=O)Nc1cccc(C(=O)Nc2ccccc2)c1`, in the experiment with Poliovirus 1, the EC50 turned out to be 4 µg/mL (≈ 12.5 µM). The same measure, in the same setting: the figure for `CN(C)S(=O)(=O)Nc1ccc(C(=O)Nc2ccccc2Cl)cc1` is 6.2 µg/mL (≈ 17.5 µM); for `CN(C)S(=O)(=O)Nc1cccc(C(=O)Nc2ccc(C#N)cc2)c1` it is 5 µg/mL (≈ 14.5 µM).

Consider `CC(C)S(=O)(=O)Nc1cccc(C(=O)Nc2cccc(O)c2)c1`, for which, in the experiment with Poliovirus 1, the EC50 was determined as 25 µg/mL (≈ 74.8 µM). With `CN(C)S(=O)(=O)Nc1cccc(C(=O)NC2CCCCC2)c1`, in the experiment on Poliovirus 1, the EC50 turned out to be 28 µg/mL (≈ 86 µM).

Take `COC(=O)c1ccc(NC(=O)c2cccc(NS(=O)(=O)C(C)C)c2)cc1`: the EC50 in the experiment with Poliovirus 1 came to 4 µg/mL (≈ 10.6 µM).

On to `Cc1cccc(NC(=O)c2ccc(NS(=O)(=O)N(C)C)cc2)c1`, for which the EC50 with Poliovirus 1 was determined as 2.3 µg/mL (≈ 6.9 µM). On to `CC(C)S(=O)(=O)Nc1cccc(C(=O)NCc2ccco2)c1`, for which the EC50 in the experiment with Poliovirus 1 is above 50 µg/mL. Still for that read-out and setting: the result for `COc1ccc(/C(=N\O)c2cccc(NS(=O)(=O)N3CCCC3)c2)cc1` reads 1.1 µg/mL (≈ 2.93 µM); that for `CC(=O)c1ccccc1NC(=O)c1cccc(NS(=O)(=O)C(C)C)c1`, 5 µg/mL (≈ 13.9 µM). The same measure, in the same setting: the figure for `CC(C)S(=O)(=O)Nc1cccc(C(=O)Nc2ccc(F)cc2)c1` is 4.2 µg/mL (≈ 12.5 µM). The same measure, in the same setting: the result for `CC(C)S(=O)(=O)Nc1cccc(C(=O)NC(C)(C)C)c1` reads above 50 µg/mL.

In the experiment on CV-1, `COc1ccc(/C(=N/O)c2cccc(NS(=O)(=O)N(C)C)c2)c(OC)c1` gave a Chemotherapeutic index of 1.8. The EC50 is 4 µg/mL (≈ 10.5 µM) in the experiment with Enterovirus and 19.5 µg/mL (≈ 51.4 µM) in the experiment on Poliovirus 1.

For `CN(C)S(=O)(=O)Nc1ccccc1C(=O)Nc1ccccc1`, the EC50 in the experiment on Poliovirus 1 worked out at 25 µg/mL (≈ 78.3 µM). With `CCOc1ccc(/C(=N\O)c2cccc(NS(=O)(=O)N(C)C)c2)cc1`, in the experiment on Poliovirus 1, the EC50 stood at 5.5 µg/mL (≈ 15.1 µM). Still for that read-out and setting: the result for `CS(=O)(=O)Nc1cccc(C(=O)Nc2ccccc2)c1` reads above 50 µg/mL. As for `COC(=O)c1cccc(NC(=O)c2ccc(NS(=O)(=O)N(C)C)cc2)c1`, the EC50 with Poliovirus 1 amounted to 1.2 µg/mL (≈ 3.18 µM).

In turn, `COCc1ccc(/C(=N\O)c2cccc(NS(=O)(=O)C(C)C)c2)cc1` displayed a Chemotherapeutic index with CV-1 of 68. The values for the EC50 in the experiment on Enterovirus and with Poliovirus 1 were 0.98 µg/mL (≈ 2.7 µM) and 0.22 µg/mL (≈ 0.607 µM), respectively. `CN(C)S(=O)(=O)Nc1cccc(C(=O)Nc2ccccn2)c1`: in the experiment on Poliovirus 1, the EC50 is 44 µg/mL (≈ 137 µM). For `CN(C)S(=O)(=O)Nc1cccc(/C(=N/O)c2ccccc2)c1`, in the experiment with CV-1, the Chemotherapeutic index was determined as 24. Besides, the values for the EC50 with Enterovirus and in the experiment on Poliovirus 1 were 0.54 µg/mL (≈ 1.69 µM) and 0.79 µg/mL (≈ 2.47 µM), respectively.

In the case of `CC(C)S(=O)(=O)Nc1cccc(C(=O)Nc2ccccc2N)c1`, in the experiment on Poliovirus 1, the EC50 was above 50 µg/mL. Still for that read-out and setting: the result for `CC(C)S(=O)(=O)Nc1cccc(C(=O)Nc2cccc([N+](=O)[O-])c2)c1` reads above 25 µg/mL. As for `CN(C)S(=O)(=O)Nc1ccc(Cl)c(C(=O)Nc2ccc(Cl)cc2)c1`, the EC50 with Poliovirus 1 was above 50 µg/mL. Still for that read-out and setting: the result for `COc1ccc(/C(=N\O)c2cccc(NS(=O)(=O)N(C)C)c2)cc1OC` reads 0.55 µg/mL (≈ 1.45 µM); that for `CC(C)S(=O)(=O)Nc1cccc(C(=O)NC(c2ccccc2)c2ccccc2)c1`, above 50 µg/mL; that for `CC(C)S(=O)(=O)Nc1cccc(C(=O)Nc2ccc(Cl)cc2)c1`, 1.2 µg/mL (≈ 3.4 µM).

For the molecule `CC(C)S(=O)(=O)Nc1cccc(C(=O)Nc2ccc(Br)cc2)c1`, the EC50 in the experiment with Poliovirus 1 is 0.7 µg/mL (≈ 1.76 µM). The same measure, in the same setting: the figure for `CN(C)S(=O)(=O)Nc1cccc(C(=O)Nc2ccc(C(F)(F)F)cc2)c1` is 0.46 µg/mL (≈ 1.19 µM); for `CCCCc1ccc(NC(=O)c2ccc(NS(=O)(=O)C(C)C)cc2)cc1` it is 0.16 µg/mL (≈ 0.427 µM). Take `CN(C)S(=O)(=O)Nc1cccc(C(=O)Nc2cccc(Cl)c2)c1`: in the experiment with Poliovirus 1, the EC50 is 1.5 µg/mL (≈ 4.24 µM). As to `O=C(Nc1ccccc1)c1cccc(NS(=O)(=O)N2CCCCC2)c1`, the EC50 with Poliovirus 1 was found to be 11 µg/mL (≈ 30.6 µM). Consider `CN(C(=O)c1ccc(NS(=O)(=O)N(C)C)cc1)c1ccc(Cl)cc1`, for which the EC50 in the experiment on Poliovirus 1 is above 25 µg/mL.

In the case of `CN(C)S(=O)(=O)Nc1cccc(/C(=N/O)c2cccc(CO)c2)c1`, the Chemotherapeutic index with CV-1 amounted to 20. Also, the EC50 with Enterovirus was 1.6 µg/mL (≈ 4.58 µM); in the experiment with Poliovirus 1, 0.5 µg/mL (≈ 1.43 µM). For `CC(C)S(=O)(=O)Nc1cccc(C(=O)Nc2ccccc2C(F)(F)F)c1`, the EC50 in the experiment with Poliovirus 1 turned out to be 0.6 µg/mL (≈ 1.55 µM). With `CC(C)S(=O)(=O)Nc1cccc(C(=O)Nc2cccc(Cl)c2)c1`, the EC50 in the experiment with Poliovirus 1 turned out to be 1.5 µg/mL (≈ 4.25 µM). Still for that read-out and setting: the figure for `O=C(Nc1ccccc1)c1cccc(NS(=O)(=O)c2ccccc2)c1` is 17 µg/mL (≈ 48.2 µM); for `CN(C)S(=O)(=O)Nc1cc(C(=O)Nc2ccccc2)ccc1Cl` it is 10 µg/mL (≈ 28.3 µM).

`COc1ccc(/C(=N/O)c2cccc(NS(=O)(=O)N(C)C)c2)cc1` gave a Chemotherapeutic index in the experiment on CV-1 of 3.4. For the same molecule, the EC50 is 5.4 µg/mL (≈ 15.5 µM) with Enterovirus and 7.6 µg/mL (≈ 21.8 µM) with Poliovirus 1. On to `COc1ccc(NC(=O)c2cccc(NS(=O)(=O)N(C)C)c2)cc1`, for which the EC50 in the experiment on Poliovirus 1 was found to be 4 µg/mL (≈ 11.4 µM). For the molecule `CC(C)S(=O)(=O)n1c(N)nc2ccc(/C(=N/O)c3ccccc3)cc21` [ENVIROXIME], the EC50 with Enterovirus amounted to 0.024 µg/mL (≈ 0.067 µM); with Poliovirus 1, 0.032 µg/mL (≈ 0.0893 µM).
